Calls of active or inactive are those of the source. No cut-off for these calls is given here.
Columns and labels:
Medulloblastoma cell [1] = assay: Induction of apoptosis in human wildtype SMO expressing medulloblastoma cells assessed as early apoptotic cells by annexin-V/PI staining based flow cytometric analysis (reference value: 0.59%); type: functional
Medulloblastoma cell [2] = assay: Induction of apoptosis in mouse wildtype SMO expressing medulloblastoma cells assessed as necrotic cells by annexin-V/PI staining based flow cytometric analysis (reference value: 22%)
Medulloblastoma cell [3] = assay: Antiproliferative activity against in […] medulloblastoma cells expressing SmoWT-MB cells from mouse assessed as cell proliferation by EdU analysis; type: functional, cell-based
Outline: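 SmoWT-MB cells given 0.1uM GDC-0449 or LDE225 (or JQ1 1 uM); 10uM EdU added for final 6-8hrs; EdU+ cells detected by Click-iT flow cytometry or imaging, DAPI counterstain; proliferation index = EdU+/DAPI+ cells; group means ± SD.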

[4] = target: Zinc finger protein GLI2 (Homo sapiens) (UniProt P10070); assay: Inhibition of human GLI2 expressed in Hh-Light2 cells assessed as reduction in Gli1 mRNA expression level by qRT-PCR analysis; type: cell-based
Sequence of Zinc finger protein GLI2 (Homo sapiens) (P10070 whole entry, the tested form may be a part): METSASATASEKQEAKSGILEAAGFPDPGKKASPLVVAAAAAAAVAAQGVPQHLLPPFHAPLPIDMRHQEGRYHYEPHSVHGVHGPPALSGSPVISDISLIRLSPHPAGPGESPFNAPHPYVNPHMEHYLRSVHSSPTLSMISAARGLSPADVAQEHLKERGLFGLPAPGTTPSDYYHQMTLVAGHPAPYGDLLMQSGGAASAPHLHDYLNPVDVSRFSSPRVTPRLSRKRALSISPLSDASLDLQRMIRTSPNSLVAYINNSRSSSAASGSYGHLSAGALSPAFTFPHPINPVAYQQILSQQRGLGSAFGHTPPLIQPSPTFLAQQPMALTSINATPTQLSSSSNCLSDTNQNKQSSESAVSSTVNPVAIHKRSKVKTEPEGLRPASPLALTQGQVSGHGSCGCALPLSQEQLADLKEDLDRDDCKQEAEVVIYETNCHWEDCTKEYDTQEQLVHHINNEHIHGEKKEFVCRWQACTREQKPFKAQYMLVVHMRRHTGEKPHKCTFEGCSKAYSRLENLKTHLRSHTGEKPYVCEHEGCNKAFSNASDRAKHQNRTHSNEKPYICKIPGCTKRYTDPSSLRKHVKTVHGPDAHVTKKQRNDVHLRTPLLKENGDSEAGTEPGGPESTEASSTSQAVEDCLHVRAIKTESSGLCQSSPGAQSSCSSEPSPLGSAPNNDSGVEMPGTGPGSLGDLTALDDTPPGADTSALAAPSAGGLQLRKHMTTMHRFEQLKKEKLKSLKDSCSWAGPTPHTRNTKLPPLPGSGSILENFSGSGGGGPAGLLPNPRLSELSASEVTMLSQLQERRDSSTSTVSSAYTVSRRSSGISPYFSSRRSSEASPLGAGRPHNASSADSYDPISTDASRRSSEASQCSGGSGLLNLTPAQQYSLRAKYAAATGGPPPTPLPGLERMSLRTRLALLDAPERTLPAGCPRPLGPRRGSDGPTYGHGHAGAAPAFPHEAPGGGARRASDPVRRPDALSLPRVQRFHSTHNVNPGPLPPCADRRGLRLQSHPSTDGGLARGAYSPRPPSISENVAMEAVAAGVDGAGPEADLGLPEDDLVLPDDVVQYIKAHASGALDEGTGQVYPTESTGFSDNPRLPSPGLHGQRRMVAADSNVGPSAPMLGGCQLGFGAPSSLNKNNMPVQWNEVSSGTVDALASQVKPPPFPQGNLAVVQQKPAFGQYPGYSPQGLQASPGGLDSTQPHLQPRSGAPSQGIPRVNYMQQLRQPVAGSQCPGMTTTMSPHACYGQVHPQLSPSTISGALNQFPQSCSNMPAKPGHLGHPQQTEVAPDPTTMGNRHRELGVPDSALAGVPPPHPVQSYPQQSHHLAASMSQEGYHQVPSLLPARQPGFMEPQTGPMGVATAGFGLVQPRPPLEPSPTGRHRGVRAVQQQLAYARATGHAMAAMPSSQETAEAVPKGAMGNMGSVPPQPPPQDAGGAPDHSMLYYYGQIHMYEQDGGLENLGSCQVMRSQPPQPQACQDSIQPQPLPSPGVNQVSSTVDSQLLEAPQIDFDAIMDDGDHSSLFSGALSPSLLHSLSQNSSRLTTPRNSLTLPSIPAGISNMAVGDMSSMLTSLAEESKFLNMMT
Outline: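 Hh-Light2 cells transiently transfected (Turbofect) with full-length murine HA-Gli2-FL or N-terminally truncated human Myc-GLI2-DN; drugs (1 uM JQ1, GDC-0449, LDE225 or SANT-1) added 24hr post-transfection; Gli1 mRNA by SYBR Green qRT-PCR; mean of triplicates ± SD.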

[5] = target: Bromodomain-containing protein 4 (Mus musculus) (UniProt Q9ESU6); assay: Inhibition of BRD4 in mouse Hh-Light2 cells assessed as inhibition in Gli1 protein level by immunoblot analysis
Medulloblastoma cell [6] = assay: Induction of apoptosis in human wildtype SMO expressing medulloblastoma cells assessed as viable cells by annexin-V/PI staining based flow cytometric analysis (reference value: 74.9%); type: functional
[7] = target: Bromodomain-containing protein 4 (Mus musculus) (UniProt Q9ESU6); assay: Inhibition of BRD4 in mouse Hh-Light2 cells assessed as Gli1 mRNA level by qRT-PCR analysis
MEF [8] = assay: Downregulation of Gli1 protein expression in Sufu-/- MEF cells by immunoblot analysis; type: functional, cell-based; conditions: Mus musculus
Outline: (§1)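 Sufu−/− MEFs exposed to DMSO or 1 uM of JQ1, GDC-0449, LDE225 or SANT-1; RIPA lysis 30min on ice, cleared 13000rpm 15min 4°C; SDS-PAGE immunoblot with anti-GLI1, β-tubulin as loading control.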

MEF [9] = assay: Downregulation of Gli transcription in Sufu-/- MEF cells by immunoblot analysis; type: functional, cell-based; conditions: Mus musculus; outline: as §1
Medulloblastoma cell [10] = assay: Induction of apoptosis in mouse wildtype SMO expressing medulloblastoma cells assessed as late apoptotic cells by annexin-V/PI staining based flow cytometric analysis (reference value: 2.5%)

inhibition [4]	inhibition [5]	inhibition [7]	SMILES	Activity (Medulloblastoma cell [1]) [%]	Activity (Medulloblastoma cell [2]) [%]	Activity (Medulloblastoma cell [3])	Activity (Medulloblastoma cell [6]) [%]	Activity (MEF [8])	Activity (MEF [9])	Activity (Medulloblastoma cell [10]) [%]
inactive	Active	Active	Cc1c(C(=O)Nc2ccc(N3C[C@@H](C)O[C@@H](C)C3)nc2)cccc1-c1ccc(OC(F)(F)F)cc1 [SONIDEGIB]	1.09	58.8	Active	33	inactive	inactive	7.15
inactive	Active	Active	Cc1nn(-c2ccccc2)c(C)c1/C=N/N1CCN(Cc2ccccc2)CC1	–	–	–	–	inactive	inactive	–

Source: ChEMBL document CHEMBL5712072, “Epigenetic targeting of Hedgehog pathway transcriptional output through BET bromodomain inhibition” (Nat Med, 2014)
